From ChEMBL document CHEMBL3352321, “Design and total synthesis of Mannich derivatives of marine natural product lamellarin D as cytotoxic agents” (2014)
The source made the active and inactive calls. No cut-off for these calls is given here.

Columns and labels:
HepG2 = experiment: Antiproliferative activity against human HepG2 cells assessed as growth inhibition after 72 hrs by MTT assay; format: functional; conditions: HepG2, 72 h
How it was run: (§1)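 ATCC-sourced cells seeded at 4000 per well and left 12 h, then medium exchanged for fresh medium carrying graded compound concentrations for 72 h. MTT (5 mg/mL, 10 µl) added for 3 h, formazan dissolved in DMSO, absorbance read at 540 nm. GI50 taken from dose-response curve; mean ± SEM of three independent experiments.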

K562 = experiment: Antiproliferative activity against human K562 cells assessed as growth inhibition after 72 hrs by MTT assay; format: functional; conditions: K562, 72 h; how it was run: as §1
HT-29 = experiment: Antiproliferative activity against human HT-29 cells assessed as growth inhibition after 72 hrs by MTT assay; format: functional; conditions: HT-29, 72 h; how it was run: as §1
MDA-MB-231 = experiment: Antiproliferative activity against human MDA-MB-231 cells assessed as growth inhibition after 72 hrs by MTT assay; format: functional; conditions: MDA-MB-231, 72 h; how it was run: as §1
[1] = molecular target: T1, DNA topoisomerase (Bos taurus) (UniProt A0JN73); experiment: Inhibition of calf thymus Topoisomerase 1-mediated relaxation of supercoiled pBR322 DNA at 100 uM after 30 mins by gel electrophoresis
T1 sequence (whole entry): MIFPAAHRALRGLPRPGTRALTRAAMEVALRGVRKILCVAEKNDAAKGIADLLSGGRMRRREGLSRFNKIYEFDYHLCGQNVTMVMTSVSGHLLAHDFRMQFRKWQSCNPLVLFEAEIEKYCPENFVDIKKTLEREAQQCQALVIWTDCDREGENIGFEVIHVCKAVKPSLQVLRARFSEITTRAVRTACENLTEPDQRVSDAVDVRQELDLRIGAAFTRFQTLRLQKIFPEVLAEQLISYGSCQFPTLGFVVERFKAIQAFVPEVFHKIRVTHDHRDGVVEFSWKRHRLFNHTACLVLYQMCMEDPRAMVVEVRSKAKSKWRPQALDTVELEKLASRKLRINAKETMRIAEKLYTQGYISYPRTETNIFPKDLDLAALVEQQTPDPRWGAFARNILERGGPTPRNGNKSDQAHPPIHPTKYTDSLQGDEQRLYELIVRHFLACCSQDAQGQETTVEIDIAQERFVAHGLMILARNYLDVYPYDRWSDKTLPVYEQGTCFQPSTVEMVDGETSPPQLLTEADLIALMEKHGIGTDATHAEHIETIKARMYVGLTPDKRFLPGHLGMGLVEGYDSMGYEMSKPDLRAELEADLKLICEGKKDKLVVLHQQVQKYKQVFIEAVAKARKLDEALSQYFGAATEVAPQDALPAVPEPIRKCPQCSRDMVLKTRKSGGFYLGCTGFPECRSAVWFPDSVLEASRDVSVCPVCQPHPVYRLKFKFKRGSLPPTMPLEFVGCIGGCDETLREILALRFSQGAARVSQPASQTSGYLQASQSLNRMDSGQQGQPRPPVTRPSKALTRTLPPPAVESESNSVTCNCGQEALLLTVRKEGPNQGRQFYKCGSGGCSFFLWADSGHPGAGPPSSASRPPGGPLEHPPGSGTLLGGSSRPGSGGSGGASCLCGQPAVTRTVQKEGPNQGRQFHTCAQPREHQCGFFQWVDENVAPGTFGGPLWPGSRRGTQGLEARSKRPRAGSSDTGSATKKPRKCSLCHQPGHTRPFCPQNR
How it was run: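 Supercoiled pBR322 DNA incubated with 1 unit calf thymus topoisomerase I, with or without compound at 100 µM, 30 min at 37 °C. Stopped with 10% SDS, run on 1% agarose gel, stained 15 min with DNA gel stain and imaged under UV. Controls without enzyme included.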

| GI50 (HepG2) [µM] | GI50 (K562) [nM] | GI50 (HT-29) [µM] | GI50 (MDA-MB-231) [µM] | inhibition [1] | Structure (SMILES) |
| --- | --- | --- | --- | --- | --- |
| 2.14 | 1610 | 40.8 | 17.9 | inactive | COc1cc(-c2c3n(c4c(=O)oc5cc(O)c(OC)cc5c24)CCc2cc(O)c(OC)cc2-3)ccc1O |
| 3.69 | 2250 | 2.64 | 4.87 | Active | COc1cc(-c2c3c4cc(OC)c(O)c(CN5CCOCC5)c4oc(=O)c3n3ccc4cc(O)c(OC)cc4c23)ccc1O |
| 5.04 | 1040 | 2.52 | 5.78 | Active | CCN(CC)Cc1c(O)c(OC)cc2c1oc(=O)c1c2c(-c2ccc(O)c(OC)c2)c2c3cc(OC)c(O)cc3ccn21 |
| 6.83 | 2370 | 2.92 | 9.75 | Active | CCCN(CCC)Cc1c(O)c(OC)cc2c1oc(=O)c1c2c(-c2ccc(O)c(OC)c2)c2c3cc(OC)c(O)cc3ccn21 |
| > 50 | 9620 | 5.68 | 9.89 | Active | COc1cc(-c2c3c4cc(OC)c(O)c(CN(C)C)c4oc(=O)c3n3ccc4c(CN(C)C)c(O)c(OC)cc4c23)ccc1O |
| 15.8 | 7160 | 2.83 | 6.15 | Active | CCCN(CCC)Cc1c(O)c(OC)cc2c1oc(=O)c1c2c(-c2ccc(O)c(OC)c2)c2c3cc(OC)c(O)c(CN(C)C)c3ccn21 |
| 4.47 | 2840 | 13 | 19.9 | Active | COc1cc(-c2c3c4cc(OC)c(O)cc4oc(=O)c3n3ccc4c(CN5CCOCC5)c(O)c(OC)cc4c23)ccc1O |
| 6.37 | 1340 | 15 | 13.1 | Active | COc1cc(-c2c3c4cc(OC)c(O)cc4oc(=O)c3n3ccc4c(CN(C)C)c(O)c(OC)cc4c23)ccc1O |
| 2.63 | 430 | 5.46 | 3.3 | inactive | COc1cc(-c2c3c4cc(OC)c(O)c(CN(C)C)c4oc(=O)c3n3ccc4cc(O)c(OC)cc4c23)ccc1O |
| 30.1 | 1850 | 6.41 | 3.98 | inactive | COc1cc2c(cc1O)oc(=O)c1c2c(-c2cc(CN(C)C)c(O)c(OC)c2)c2c3cc(OC)c(O)cc3ccn21 |
| 21.3 | 9940 | 18.3 | 33.1 | Active | COc1cc(-c2c3c4cc(OC)c(O)cc4oc(=O)c3n3ccc4c(CN5CCCCC5)c(O)c(OC)cc4c23)ccc1O |
| 6.99 | 1950 | 2.5 | 7.25 | Active | COc1cc(-c2c3c4cc(OC)c(O)c(CN5CCCCC5)c4oc(=O)c3n3ccc4cc(O)c(OC)cc4c23)ccc1O |

| Structure (SMILES) | GI50 (HepG2) [µM] | GI50 (K562) [nM] | GI50 (HT-29) [µM] | GI50 (MDA-MB-231) [µM] | inhibition [1] |
| --- | --- | --- | --- | --- | --- |
| COc1cc(-c2c3c4cc(OC)c(O)cc4oc(=O)c3n3ccc4cc(O)c(OC)cc4c23)ccc1O [LAMELLARIN D] | 0.09 | 80 | 4.47 | 0.32 | Active |
